This is an account of results in ChEMBL document CHEMBL3525987, “Assessment of exposure of metabolites in preclinical species and humans at steady state from the single-dose radiolabeled absorption, distribution, metabolism, and excretion studies: a case study” (Drug Metab Dispos, 2012).

Data set [1] is described as follows: Half life in male Sprague-Dawley rat plasma at 10 mg/kg, po administered as single dose via gavage by LC-MS/MS analysis. The data set is classed as ADME, organism-based. Further details: dose 10 mg/kg, dosed compound name [14C]lixivaptan, route oral. In outline:
(§1)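 Jugular-vein cannulated SD rats (5/gender) given gavage [14C]drug 10 mg/kg in pluronic F68/water; K2EDTA blood 0.25-168 h with donor blood replacement. Parent by validated LC-MS/MS, radioactivity by LSC; Tmax observed; t1/2 = 0.693/kel by terminal log-linear regression.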

Data set [2] is described as follows: Tmax in human plasma at 100 mg, po administered as single dose by LC-MS/MS analysis. In kind it is ADME, organism-based. The arrangement: dosed compound name [14C]lixivaptan. The method, boiled down:
(§2)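 Single oral 100 mg [14C]drug to healthy male volunteers; plasma at 0.25-144 h. Parent by validated LC-MS/MS, total radioactivity by LSC as ng-equiv/ml; Tmax from observed data; t1/2 = 0.693/kel from log-linear terminal regression.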

The test system of the next data set is Homo sapiens. Description: Drug concentration at steady state in human at 100 mg, po qd for 7 days by LC/MS/MS analysis. The data set is classed as ADME, organism-based. Further details: dosed compound name Lixivaptan. The note with it: in vivo, 168 h. In outline: (§3)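 Phase 1 human study with lixivaptan 100 mg orally once daily and blood taken on the final day. Parent and two abundant metabolites were quantified in plasma with a validated LC-MS/MS assay.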

Data set [3] can be described thus: Tmax in male beagle dog plasma at 10 mg/kg, po administered as single dose by LC-MS/MS analysis. Further details: dose 10 mg/kg, dosed compound name [14C]lixivaptan, route oral. The data set is classed as ADME, organism-based, Canis lupus familiaris. The method, boiled down:
(§4)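 Male beagles given 10 mg/kg [14C]drug oral suspension; jugular K2EDTA blood at 0.25-168 h. Parent by validated LC-MS/MS, total radioactivity by LSC; Tmax observed; t1/2 = 0.693/kel from terminal log-linear regression.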

The nature of data set [4]: AUC(0 to infinity) in male beagle dog plasma at 10 mg/kg, po administered as single dose by LC-MS/MS analysis. In kind it is ADME, organism-based, Canis lupus familiaris. Further details: time infinity, dose 10 mg/kg, dosed compound name [14C]lixivaptan, route oral. The method, boiled down:
(§5)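 Four male beagles were fasted 18 h and gavaged once with 10 mg/kg (2 ml/kg) [14C]lixivaptan as a 5.0 mg/ml water/pluronic F68 suspension. Jugular K2EDTA blood was sampled from 0.25 to 168 h. Plasma total radioactivity was counted by LSC as ng-equiv/ml and lixivaptan by validated LC-MS/MS. Noncompartmental Cmax, t1/2 and trapezoidal AUC were derived.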

Data set [5] is described as follows: AUC at steady state in human at 100 mg, po qd for 7 days by LC/MS/MS analysis. The arrangement: dosed compound name Lixivaptan. The data set is classed as ADME, organism-based. The note with it: plasma. The method, boiled down: as §3
A short description of data set [6]: AUC(0 to t) in male beagle dog plasma at 10 mg/kg, po administered as single dose by LC-MS/MS analysis. In kind it is ADME, organism-based, Canis lupus familiaris. The arrangement: dose 10 mg/kg, dosed compound name [14C]lixivaptan, route oral. The method, boiled down: as §5
A short description of data set [7]: AUC(0 to infinity) in female Sprague-Dawley rat plasma at 10 mg/kg, po administered as single dose via gavage by LC-MS/MS analysis. The data set is classed as ADME, organism-based. The arrangement: time infinity, dose 10 mg/kg, dosed compound name [14C]lixivaptan, route oral. The method, boiled down:
(§6)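 Jugular-cannulated Sprague-Dawley rats (5/gender) were fasted 18 h and gavaged once with 10 mg/kg [14C]lixivaptan suspended in water/pluronic F68. K2EDTA blood was taken at 0.25–168 h, with donor blood replaced from 1 h on. Total radioactivity was read by LSC (ng-equiv/ml) and parent by validated LC-MS/MS. Noncompartmental Cmax, log-linear kel and trapezoidal AUC followed.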

Data set [8] can be described thus: Tmax in female Sprague-Dawley rat plasma at 10 mg/kg, po administered as single dose via gavage by LC-MS/MS analysis. In kind it is ADME, organism-based. Further details: dose 10 mg/kg, dosed compound name [14C]lixivaptan, route oral. The method, boiled down:
as §1

A short description of data set [9]: AUC(0 to t) in female Sprague-Dawley rat plasma at 10 mg/kg, po administered as single dose via gavage by LC-MS/MS analysis. The data set is classed as ADME, organism-based. The arrangement: dose 10 mg/kg, dosed compound name [14C]lixivaptan, route oral. In outline: as §6
Data set [10] can be described thus: AUC(0 to t) in human plasma at 100 mg, po administered as single dose by LC-MS/MS analysis. The data set is classed as ADME, organism-based. The arrangement: dosed compound name [14C]lixivaptan. The method, boiled down: (§7)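 Fasted healthy males took one oral 100 mg (200 µCi) [14C]lixivaptan dose. Plasma was drawn from predose to 144 h. Total radioactivity was measured by LSC and converted to ng-equiv/ml via the dose specific activity; lixivaptan by validated LC-MS/MS. Noncompartmental analysis: Cmax observed; kel by log-linear regression; AUC0-t by linear trapezoid; extrapolation as Cest/kel.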

Data set [11] can be described thus: Cmax in human plasma at 100 mg, po administered as single dose by LC-MS/MS analysis. In kind it is ADME, organism-based. The arrangement: dose 100 mg, route oral, dosed compound name [14C]lixivaptan. In outline: as §7
The nature of data set [12]: Tmax in male Sprague-Dawley rat plasma at 10 mg/kg, po administered as single dose via gavage by LC-MS/MS analysis. Further details: dose 10 mg/kg, dosed compound name [14C]lixivaptan, route oral. The data set is classed as ADME, organism-based. The method, boiled down:
as §1

Data set [13] is described as follows: Half life in female Sprague-Dawley rat plasma at 10 mg/kg, po administered as single dose via gavage by LC-MS/MS analysis. In kind it is ADME, organism-based. Further details: dose 10 mg/kg, dosed compound name [14C]lixivaptan, route oral. The method, boiled down:
as §1

Data set [14] can be described thus: AUC(0 to infinity) in male Sprague-Dawley rat plasma at 10 mg/kg, po administered as single dose via gavage by LC-MS/MS analysis. The data set is classed as ADME, organism-based. The arrangement: time infinity, dose 10 mg/kg, dosed compound name [14C]lixivaptan, route oral. In outline: as §6
Data set [15] can be described thus: Cmax in male Sprague-Dawley rat plasma at 10 mg/kg, po administered as single dose via gavage by LC-MS/MS analysis. The data set is classed as ADME, organism-based. Further details: dose 10 mg/kg, dosed compound name [14C]lixivaptan, route oral. The method, boiled down:
as §6

Data set [16] is described as follows: AUC(0 to t) in male Sprague-Dawley rat plasma at 10 mg/kg, po administered as single dose via gavage by LC-MS/MS analysis. The data set is classed as ADME, organism-based. Further details: dose 10 mg/kg, dosed compound name [14C]lixivaptan, route oral. The method, boiled down:
as §6

Data set [17] is described as follows: Cmax in male beagle dog plasma at 10 mg/kg, po administered as single dose by LC-MS/MS analysis. The arrangement: dose 10 mg/kg, dosed compound name [14C]lixivaptan, route oral. The data set is classed as ADME, organism-based, Canis lupus familiaris. In outline: as §5
The nature of data set [18]: Cmax in female Sprague-Dawley rat plasma at 10 mg/kg, po administered as single dose. The data set is classed as ADME, organism-based. The arrangement: dose 10 mg/kg, dosed compound name [14C]lixivaptan, route oral. In outline:
as §6

Data set [19] is described as follows: Half life in human plasma at 100 mg, po administered as single dose by LC-MS/MS analysis. The data set is classed as ADME, organism-based. The arrangement: dosed compound name [14C]lixivaptan. In outline: as §2
Data set [20] is described as follows: AUC(0 to infinity) in human plasma at 100 mg, po administered as single dose by LC-MS/MS analysis. Further details: dose 100 mg, route oral, time infinity, dosed compound name [14C]lixivaptan. The data set is classed as ADME, organism-based. In outline: as §7
Data set [21] in a line: Half life in male beagle dog plasma at 10 mg/kg, po administered as single dose by LC-MS/MS analysis. In kind it is ADME, organism-based, Canis lupus familiaris. The arrangement: dose 10 mg/kg, dosed compound name [14C]lixivaptan, route oral. The method, boiled down: as §4

For orientation: half-life means the time in which the quantity being followed falls by half. A low value points to fast loss. As a reminder, the Tmax is the time at which the peak concentration occurs. Usually AUC(0-inf) stands for total exposure, with the tail of the curve extrapolated. By AUC is commonly meant concentration integrated over time. Low readings indicate low exposure, high ones high exposure. One may read the AUC(0-t) as exposure summed from dosing to a finite time, without extrapolation to infinity. The low end stands for less exposure, the high end for more exposure. As usually defined, the Cmax is the maximum level reached in the sampled fluid or tissue. With `Cc1ccc(F)cc1C(=O)Nc1ccc(C(=O)N2Cc3cccn3Cc3ccccc32)c(Cl)c1` [LIXIVAPTAN], the half-life in data set [1] is 1.3 h; in [13] it was 4.2 h; in data set [19], 9.77 h; in data set [21] it was 8.8 h. In addition, the Tmax in [2] stood at 0.7 h; in data set [3], 0.8 h; in data set [8], 0.8 h; in data set [12], 0.8 h. In the data set with Homo sapiens, the Css worked out at 514 ng/mL. Also, the total exposure AUC(0-inf) in data set [4] came to 4870 ng·h/mL; in data set [7], 1890 ng·h/mL; in [14] it was 219 ng·h/mL; in data set [20], 1570 ng·h/mL. The area under the curve (AUC) at 168 h in [5] was determined as 2960 ng·h/mL. Also, the AUC(0-t) was found to be 4700 ng·h/mL in data set [6], 1530 ng·h/mL in data set [9], 1540 ng·h/mL in data set [10] and 140 ng·h/mL in data set [16]. Further, the Cmax in data set [11] amounted to 437 ng/mL; in data set [15] it was 91 ng/mL; in data set [17] it was 759 ng/mL; in data set [18], 338 ng/mL.
